Measured values published in PMC5902032 (European journal of medicinal chemistry, 2018).
Where two headings read alike, the source gives them in different places.

Legend:
[1] = tested on: male and female NF54 gametes; conditions: cited from earlier work
PfPMT = target: T1, PfPMT (Plasmodium falciparum, UniProt Q8IDQ9); experiment: PfPMT radiochemical methyltransferase assay; format: biochemical; conditions: 100 μM
T1 sequence (Q8IDQ9 1-266): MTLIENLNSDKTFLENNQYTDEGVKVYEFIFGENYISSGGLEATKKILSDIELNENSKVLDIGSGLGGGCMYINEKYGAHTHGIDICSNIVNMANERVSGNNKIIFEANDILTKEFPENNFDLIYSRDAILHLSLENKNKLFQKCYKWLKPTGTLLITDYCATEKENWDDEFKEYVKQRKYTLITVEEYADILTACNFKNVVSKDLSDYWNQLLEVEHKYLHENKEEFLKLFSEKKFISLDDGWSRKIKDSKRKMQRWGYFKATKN
Procedure, shortened: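 Recombinant PfPMT was expressed in and purified from E. coli. Activity was measured radiochemically with 2 µg enzyme in 0.1 M Hepes-KOH pH 8.0, 2 mM Na2EDTA, 10% glycerol and 5% DMSO. The reaction contained 30 µM SAM (including 100 nCi [methyl-14C]SAM) and 55 µM phosphoethanolamine. Inhibitors were screened at 100 µM; values are mean ± SD, n = 3.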

[2] = tested on: Langendorff-isolated rat hearts; experiment: Cardiac mechanical function and ECG in Langendorff-isolated rat hearts; conditions: for Effect on left ventricular pressure (LVP): concentration-effect relationship; for Effect on coronary perfusion pressure (CPP): data not shown
Procedure, shortened: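 Rats heparinised (5000 U/kg) with xylazine (4 mg/kg), decapitated. Hearts perfused retrogradely via aorta at 10 mL/min with Krebs-Henseleit (95% O2-5% CO2, pH 7.4, 37 °C), equilibrated ≥20 min before drug. LVP by intraventricular latex balloon (end-diastolic 10 mmHg), systolic minus diastolic. CPP by inflow-line transducer. Surface ECG at 1 kHz: RR, HR, PQ, QRS, QT, Bazett-corrected QTc.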

[3] = tested on: late stages Plasmodium gametocytes; conditions: read-out: in vitro IC50 against late stages Plasmodium gametocytes; different published assays; cited from earlier work
[4] = tested on: P. falciparum asexual and sexual stages; conditions: read-out: IC50 against P. falciparum asexual and sexual stages; cited from earlier work
[5] = tested on: P. falciparum D10 (CQ-S) strain; experiment: Antiplasmodial activity against D10 strain; format: cell-based, Plasmodium falciparum; conditions: read-out: D10 IC50
[6] = tested on: P. falciparum W2 (CQ-R) strain; experiment: Antiplasmodial activity against W2 strain; format: cell-based, Plasmodium falciparum; conditions: read-out: W2 IC50
[7] = tested on: P. falciparum strain NF54 asexual blood stage parasites; experiment: NF54 asexual blood stage Sybrgreen DNA replication assay; format: cell-based, Plasmodium falciparum; conditions: read-out: NF54 IC50, CQ-S strain, 72 h
Procedure, shortened: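 Asexual NF54 parasites were seeded at 0.83% parasitaemia and 1.5% haematocrit in RPMI1640 with 10% human serum. Serial dilutions were made from DMSO stocks in medium (final DMSO 0.1%). Plates were incubated 72 h at 37 °C under 3% O2 and 4% CO2. Growth was read as SYBR Green fluorescence.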

[8] = target: P. falciparum NF54-HGL gametocytes; experiment: NF54-HGL gametocyte luciferase assay; format: cell-based, Plasmodium falciparum; conditions: read-out: GCT: NF54-HGL IC50
Procedure, shortened: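 Gametocytes came from a flask inoculated with 1% asexual parasites at 5% haematocrit in RPMI1640 with 10% human serum. Asexual stages were cleared with 50 mM NAG on days 4–9. Mostly stage IV cells were Percoll-purified on day 11 and plated at 5000 per well (final DMSO 0.1%). After 72 h at 37 °C, 3% O2, 4% CO2, viability was read as ONE-Glo luminescence.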

[9] = target: P. falciparum 3D7elo1-pfs16-CBG99 late-stage gametocytes; experiment: Gametocytocidal luciferase-based assay, 3D7elo1-pfs16-CBG99; format: cell-based, Plasmodium falciparum; conditions: read-out: GCT: 3D7elo1-pfs16-CBG99 IC50, 72 h
P. berghei liver stages = experiment: P. berghei liver-stage analysis in mouse primary hepatocytes; format: cell-based, Plasmodium berghei
Procedure, shortened: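 Mouse primary hepatocytes were infected with 20'000 mCherry-expressing P. berghei ANKA sporozoites. From 2 h post-infection, cells received a range of test compound concentrations or a matching DMSO control, with medium and drug renewed at 24 h. At 48 h, parasite number and size in unfixed cells were measured by automated microscopy (n = 4, SD). Groups were compared by one-way ANOVA with Dunnett's test.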

Cav1.2 channels = Cav1.2 channels (Rattus norvegicus, UniProt P22002); experiment: Whole-cell patch-clamp of IBa1.2 in single rat tail artery myocytes; format: cell-based; conditions: 30 μM
Chain of Cav1.2 channels (P22002 whole entry): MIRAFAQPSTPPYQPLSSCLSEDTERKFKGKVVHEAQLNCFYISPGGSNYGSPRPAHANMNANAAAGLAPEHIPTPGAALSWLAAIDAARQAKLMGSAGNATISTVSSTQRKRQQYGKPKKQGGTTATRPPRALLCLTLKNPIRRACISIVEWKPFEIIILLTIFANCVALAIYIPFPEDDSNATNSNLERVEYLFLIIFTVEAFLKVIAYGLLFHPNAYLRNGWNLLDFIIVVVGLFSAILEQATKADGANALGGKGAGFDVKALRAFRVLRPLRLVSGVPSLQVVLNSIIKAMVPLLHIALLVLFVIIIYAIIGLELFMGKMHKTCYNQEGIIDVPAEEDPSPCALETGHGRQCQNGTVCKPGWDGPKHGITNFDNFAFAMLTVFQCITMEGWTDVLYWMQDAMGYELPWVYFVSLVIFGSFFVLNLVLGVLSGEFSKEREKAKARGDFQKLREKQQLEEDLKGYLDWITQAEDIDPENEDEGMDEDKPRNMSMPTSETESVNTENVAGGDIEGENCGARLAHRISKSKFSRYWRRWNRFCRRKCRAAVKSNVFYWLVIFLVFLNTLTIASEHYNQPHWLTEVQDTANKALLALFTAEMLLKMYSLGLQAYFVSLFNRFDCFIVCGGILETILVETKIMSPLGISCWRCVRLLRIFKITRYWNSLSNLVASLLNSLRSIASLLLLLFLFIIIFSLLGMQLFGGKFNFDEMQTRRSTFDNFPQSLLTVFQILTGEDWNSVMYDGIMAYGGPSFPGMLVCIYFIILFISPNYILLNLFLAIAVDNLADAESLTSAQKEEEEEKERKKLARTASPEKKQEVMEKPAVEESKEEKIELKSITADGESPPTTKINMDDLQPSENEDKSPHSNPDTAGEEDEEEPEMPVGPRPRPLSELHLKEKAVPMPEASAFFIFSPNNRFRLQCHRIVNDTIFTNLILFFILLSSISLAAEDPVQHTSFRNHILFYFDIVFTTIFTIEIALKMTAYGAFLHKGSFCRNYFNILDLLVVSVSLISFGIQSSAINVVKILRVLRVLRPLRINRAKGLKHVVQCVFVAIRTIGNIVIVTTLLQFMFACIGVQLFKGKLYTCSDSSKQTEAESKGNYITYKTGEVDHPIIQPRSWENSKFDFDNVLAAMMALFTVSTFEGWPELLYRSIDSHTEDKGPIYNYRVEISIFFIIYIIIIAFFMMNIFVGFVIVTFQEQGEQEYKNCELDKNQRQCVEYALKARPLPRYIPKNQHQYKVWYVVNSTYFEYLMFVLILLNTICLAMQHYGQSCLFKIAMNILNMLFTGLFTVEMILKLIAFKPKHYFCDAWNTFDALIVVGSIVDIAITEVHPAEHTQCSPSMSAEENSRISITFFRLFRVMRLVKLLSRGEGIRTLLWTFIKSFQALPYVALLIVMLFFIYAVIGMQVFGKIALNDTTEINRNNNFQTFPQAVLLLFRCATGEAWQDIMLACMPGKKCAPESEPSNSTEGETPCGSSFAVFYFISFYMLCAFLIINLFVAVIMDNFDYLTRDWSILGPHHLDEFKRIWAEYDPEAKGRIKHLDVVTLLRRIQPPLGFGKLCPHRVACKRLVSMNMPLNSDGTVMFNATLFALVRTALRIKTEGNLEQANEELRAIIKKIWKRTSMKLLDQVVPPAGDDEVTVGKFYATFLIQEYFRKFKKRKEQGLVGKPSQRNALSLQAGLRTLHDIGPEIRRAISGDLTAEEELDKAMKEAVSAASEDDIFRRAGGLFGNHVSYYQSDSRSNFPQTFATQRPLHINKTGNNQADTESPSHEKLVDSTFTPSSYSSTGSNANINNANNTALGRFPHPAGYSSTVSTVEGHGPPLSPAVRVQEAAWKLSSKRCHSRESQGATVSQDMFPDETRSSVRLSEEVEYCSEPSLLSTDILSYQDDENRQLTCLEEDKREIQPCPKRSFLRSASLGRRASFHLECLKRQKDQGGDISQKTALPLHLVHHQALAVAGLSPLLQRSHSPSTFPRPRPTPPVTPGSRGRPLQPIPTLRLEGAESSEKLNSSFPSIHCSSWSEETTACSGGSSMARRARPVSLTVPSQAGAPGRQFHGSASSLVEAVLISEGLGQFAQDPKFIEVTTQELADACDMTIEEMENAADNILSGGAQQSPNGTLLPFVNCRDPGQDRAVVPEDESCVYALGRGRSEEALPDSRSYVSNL
Chain of Cav1.2 channels (P54290 25-944 partner limits assumed): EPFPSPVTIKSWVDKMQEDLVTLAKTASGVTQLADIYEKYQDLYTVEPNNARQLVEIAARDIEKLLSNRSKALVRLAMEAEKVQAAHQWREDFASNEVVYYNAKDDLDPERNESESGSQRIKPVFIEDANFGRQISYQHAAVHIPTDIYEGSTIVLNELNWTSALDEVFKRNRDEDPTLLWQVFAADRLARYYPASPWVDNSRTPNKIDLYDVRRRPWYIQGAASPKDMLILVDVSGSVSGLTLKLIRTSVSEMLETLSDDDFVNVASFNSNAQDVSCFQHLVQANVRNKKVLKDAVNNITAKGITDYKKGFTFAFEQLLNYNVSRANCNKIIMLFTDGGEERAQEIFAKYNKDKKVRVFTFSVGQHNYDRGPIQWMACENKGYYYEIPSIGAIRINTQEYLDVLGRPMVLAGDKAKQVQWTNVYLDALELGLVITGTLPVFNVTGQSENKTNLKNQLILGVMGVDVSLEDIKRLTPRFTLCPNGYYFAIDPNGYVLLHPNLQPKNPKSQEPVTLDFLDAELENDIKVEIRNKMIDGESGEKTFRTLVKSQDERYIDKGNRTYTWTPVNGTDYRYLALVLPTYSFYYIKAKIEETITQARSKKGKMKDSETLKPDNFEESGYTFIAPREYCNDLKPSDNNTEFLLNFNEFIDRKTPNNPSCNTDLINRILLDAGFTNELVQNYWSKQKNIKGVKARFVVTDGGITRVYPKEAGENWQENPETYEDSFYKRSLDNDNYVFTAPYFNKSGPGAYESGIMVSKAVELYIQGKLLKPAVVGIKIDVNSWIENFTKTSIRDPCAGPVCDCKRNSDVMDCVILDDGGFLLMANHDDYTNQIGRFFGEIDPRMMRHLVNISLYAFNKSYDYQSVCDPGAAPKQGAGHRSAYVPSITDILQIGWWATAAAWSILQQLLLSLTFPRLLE
Chain of Cav1.2 channels (P54290 945-1091 partner limits assumed): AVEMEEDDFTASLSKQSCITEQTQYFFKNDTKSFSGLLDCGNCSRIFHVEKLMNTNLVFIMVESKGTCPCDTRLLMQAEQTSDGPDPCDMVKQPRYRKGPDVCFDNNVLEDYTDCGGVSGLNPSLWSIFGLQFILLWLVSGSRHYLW
Chain of Cav1.2 channels (P54287 whole entry partner): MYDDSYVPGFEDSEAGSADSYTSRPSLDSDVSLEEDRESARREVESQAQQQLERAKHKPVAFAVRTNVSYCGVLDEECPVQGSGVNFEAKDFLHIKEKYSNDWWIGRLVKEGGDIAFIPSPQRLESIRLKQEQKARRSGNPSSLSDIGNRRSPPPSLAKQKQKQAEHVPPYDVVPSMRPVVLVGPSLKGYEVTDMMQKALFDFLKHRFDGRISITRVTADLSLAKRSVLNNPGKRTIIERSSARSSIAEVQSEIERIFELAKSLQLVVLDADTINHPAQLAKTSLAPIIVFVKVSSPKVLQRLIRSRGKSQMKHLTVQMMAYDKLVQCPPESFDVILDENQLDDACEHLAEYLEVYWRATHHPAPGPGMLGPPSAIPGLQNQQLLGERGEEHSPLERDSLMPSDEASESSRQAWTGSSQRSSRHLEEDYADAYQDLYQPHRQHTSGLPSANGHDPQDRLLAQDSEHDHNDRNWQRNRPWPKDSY
Procedure, shortened: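 Rat tail artery myocytes were isolated enzymatically (collagenase, 37 °C, 40–45 min), kept at 4 °C and used within two days. Whole-cell patch-clamp was run at 20–22 °C. The external solution held 5 mM Ba2+ and 30 mM TEA; the pipette solution was Cs+-based (pCa 8.4, pH 7.4). IBa was evoked by 250-ms pulses to 0 mV from −50 mV at 0.067 Hz, with recording once current had stabilised.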

In the case of `Clc1cc(Br)ccc1-c1ccc(CNCC2CCNCC2)o1` [Compound 1, 1-(5-(4-Bromo-2-chlorophenyl)furan-2-yl)-N-(piperidin-4-ylmethyl)methanamine], the “Activity on male and female NF54 gametes” value [1] is listed as “activity on both male and female NF54 gametes”, the “Inhibitory activity against PfPMT” value (PfPMT) is listed as “weak activity” and the Sinus arrhythmia [2] is listed as 3 out of 4. For the same molecule, the “Effect on left ventricular pressure (LVP)” value [2] was “reduced left ventricular pressure (LVP) in a concentration-dependent manner”, the “Effect on coronary perfusion pressure (CPP)” value [2] was “leaving unaltered coronary perfusion pressure” and the IC50 [3] was < 1000 nM. The IC50 [4] was < 1000 nM.
With `C[N+](C)(CCCNCc1ccc(-c2ccc(Cl)cc2Br)o1)Cc1ccccc1.[Cl-]` [Compound 48, N-Benzyl-3-[(5-(4-chloro-2-bromophenyl)furan-2-yl-methyl)amino]-N,N-dimethylpropan-1-ammonium chloride] the “Inhibitory activity against PfPMT” value (PfPMT) was “weak activity”.
`CCN(CC)CCCC(C)Nc1ccnc2cc(Cl)ccc12` (stereo not shown) [Chloroquine, reference compound] showed an IC50 ([5]; Plasmodium falciparum, D10, 72 h) of 26 nM and an IC50 ([6]; Plasmodium falciparum, W2, 72 h) of 310 nM.
For `CN(C)CCCNCc1ccc(-c2ccc(F)c(Cl)c2)o1` [Compound 2, N-[(5-(3-chloro-4-fluorophenyl)furan-2-yl)methyl]-N′,N′-dimethylpropane-1,3-diamine, reference compound], the IC50 [3] is listed as < 1000 nM.
For `N#Cc1ccc(-c2ccc(CNCC3CCNCC3)o2)cc1` [Compound 24, 1-(5-(4-Cyanophenyl)furan-2-yl)-N-(piperidin-4-3ylmethyl)methanamine], the “Inhibitory activity against PfPMT” value (PfPMT) was “weak activity”.
“1-(5-Bromobenzothiophen-2-yl)-N-(piperidin-4-ylmethyl)methanamine [Compound 32]” showed an IC50 ([5]; CQ-S strain, 72 h, pLDH) of 1000 nM, an IC50 [7] of 730 nM and an IC50 ([6]; CQ-R strain, 72 h, pLDH) of 1500 nM. For the same molecule, the IC50 ([8]; gametocytes predominantly stage IV, 72 h, luminescence) was 53 nM and the IC50 ([9]; late-stage gametocytes (stage IV–V), luciferase) was 1400 nM.
In the case of `Clc1ccc(-c2ccc(CNCC3CCNCC3)o2)c(-c2ccccc2)c1` [Compound 25, 1-(5-(2-Phenyl-4-chlorophenyl)furan-2-yl)-N-(piperidin-4-ylmethyl)methanamine], the “Effect on left ventricular pressure (LVP)” value [2] is reported as “reduced left ventricular pressure (LVP) in a concentration-dependent manner”, the “Effect on coronary perfusion pressure (CPP)” value [2] is reported as “leaving unaltered coronary perfusion pressure” and the Parasite sizes (P. berghei liver stages; 48 hpi, mouse primary hepatocytes, different concentrations) is reported as “Neither parasite numbers (Figure 2A) nor parasite sizes (Figure 2B) were significantly influenced”. The “Parasite numbers per well” value (P. berghei liver stages; 48 h, mouse primary hepatocytes, different concentrations) was “no liver stage activity”, the Detached cell formation (P. berghei liver stages; detached cells at 65 hpi vs 48 h number) was “Neither concentration tested significantly inhibited detached cell formation” and the “Effect on IBa1.2 current” value (Cav1.2 channels) was “blocked the current”.
In the case of `CC[C@H](C)[C@H](NC(=O)[C@H]([C@@H](C)CC)N(C)C(C)=O)C(=O)N[C@H](C(=O)N[C@@H](CC(C)C)C(=O)[C@@]1(C)CO1)[C@@H](C)O` [Epoxomycin, reference compound], the IC50 ([8]; Plasmodium falciparum, NF54, 72 h) is reported as 0.7 nM and the IC50 ([9]; Plasmodium falciparum) is reported as 7 nM.
